These results are taken from publication PMC5483893 (Journal of Medicinal Chemistry, 2017).

The test system of experiment [1] is acetylated α-tubulin (AcTub) in QBI-293 cells. Kind of experiment: Acetyl-tubulin assay. Type of experiment: cell-based. The following applies: for shape of concentration–response in the AcTub assay: comparison of 1 and 10 μM. The procedure, abridged: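 QBI-293 cells kept at 37 °C, 5% CO₂, trypsinised and plated at 6 × 10⁵ cells/well, then exposed overnight-later to vehicle (DMSO) or test compound for 4 h. Lysis in RIPA with protease inhibitors, 1 mM PMSF and 1 μM TSA; 100000g spin, 30 min, 4 °C. BCA protein, then AcTub ELISA. Fold-change versus vehicle, at least triplicate, two-tailed unpaired t test.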

For experiment [2], the system named is total α-tubulin in QBI-293 cells. Kind of experiment: Total α-tubulin ELISA. Type of experiment: cell-based. The following applies: at doses typically required to induce an elevation in AcTub. The method, boiled down: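 QBI-293 cells were plated at 6 × 10⁵ cells/well, grown overnight at 37 °C and 5% CO₂, then given fresh medium with vehicle (DMSO) or 1 and 10 μM test compound for 4 h. Lysis was in RIPA with protease inhibitors, 1 mM PMSF and 1 μM TSA, followed by 100000g for 30 min at 4 °C. Supernatant was BCA-normalized and α-tubulin measured by ELISA as fold-change versus vehicle. Samples were run at least in triplicate; significance was by two-tailed unpaired t test.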

The test system of experiment [3] is COX-derived PGD2 and PGE2 in RBL-1 cells. In kind it is cell-based, rat.

As to `COc1cc(F)c(-c2c(Cl)nc(C)n2-c2ccc(Cl)cc2)c(F)c1` [Compound 2, 4-Chloro-1-(4-chlorophenyl)-5-(2,6-difluoro-4-methoxyphenyl)-2-methyl-1H-imidazole], the “shape of concentration–response in the AcTub assay” value (from here on “shape of concentration–response”) in experiment [1] is “bell-shaped concentration–response relationship”. Besides, the “effect on total α-tubulin levels” value in experiment [2] is listed as “cause a significant reduction in total α-tubulin levels”.
On to `Cc1nc(Cl)n(-c2ccc(Cl)cc2)c1-c1c(F)ccc(Cl)c1F` [Compound 30, 2-Chloro-5-(3-chloro-2,6-difluorophenyl)-1-(4-chlorophenyl)-4-methyl-1H-imidazole], for which the “effect on total α-tubulin levels” value in experiment [2] is listed as “cause a significant reduction in total α-tubulin levels”.
Consider `Cc1ncc(-c2c(F)ccc(F)c2F)n1-c1ccc(Cl)cc1` [Compound 34, 1-(4-Chlorophenyl)-2-methyl-5-(2,3,6-trifluorophenyl)-1H-imidazole], for which, in experiment [2], the “effect on total α-tubulin levels” value was “cause a significant reduction in total α-tubulin levels”.
Consider `COc1ccc(-c2cncn2-c2ccc(Cl)cc2)cc1` [Compound 51, 1-(4-Chlorophenyl)-5-(4-methoxyphenyl)-1H-imidazole], for which, in experiment [1] (QBI-293 cells, 1 and 10 μM), the “MT activity (AcTub increase), inactive compounds” value is on record as “essentially devoid of MT activity”. Further, the “inhibition of the combined PGD2/PGE2 synthesis” value in experiment [3] (RBL-1 cell assay, tested at 10 μM) is on record as “near complete inhibition”.
Regarding `COc1cc(F)c(-c2c(Cl)nc(Cl)n2-c2ccc(Cl)cc2)c(F)c1` [Compound 58, 2,4-Dichloro-1-(4-chlorophenyl)-5-(2,6-difluoro-4-methoxyphenyl)-1H-imidazole], the “shape of concentration–response” value in experiment [1] is on record as “bell-shaped concentration–response relationship”. In experiment [2], the “effect on total α-tubulin levels” value was “cause a significant reduction in total α-tubulin levels”.
As to `Cc1ccc(F)c(-c2c(Cl)ncn2-c2ccc(Cl)cc2)c1F` [Compound 62, 4-Chloro-1-(4-chlorophenyl)-5-(2,6-difluoro-3-methylphenyl)-1H-imidazole], the “effect on total α-tubulin levels” value in experiment [2] is “cause a significant reduction in total α-tubulin levels”.
The same measure, in the same setting: the value for `Cc1ccc(F)c(-c2cnc(Cl)n2-c2ccc(Cl)cc2)c1F` [Compound 63, 2-Chloro-1-(4-chlorophenyl)-5-(2,6-difluoro-3-methylphenyl)-1H-imidazole] was “cause a significant reduction in total α-tubulin levels”; that for `Cc1nc(Cl)c(-c2c(F)ccc(Cl)c2F)n1-c1ccc(Cl)cc1` [Compound 65, 4-Chloro-5-(3-chloro-2,6-difluorophenyl)-1-(4-chlorophenyl)-2-methyl-1H-imidazole] was “cause a significant reduction in total α-tubulin levels”.
On the same count and under the same terms, the value for `Fc1ccc(Cl)c(F)c1-c1cnc(Cl)n1-c1ccc(Cl)cc1` [Compound 66, 2-Chloro-5-(3-chloro-2,6-difluorophenyl)-1-(4-chlorophenyl)-1H-imidazole] was “cause a significant reduction in total α-tubulin levels”.
For the molecule `Cc1nc(Cl)c(-c2c(F)ccc(F)c2F)n1-c1ccc(Cl)c(F)c1` [Compound 71, 4-Chloro-1-(4-chloro-3-fluorophenyl)-2-methyl-5-(2,3,6-trifluorophenyl)-1H-imidazole], the “shape of concentration–response” value in experiment [1] is listed as “bell-shaped concentration–response relationship”. Further, the “effect on total α-tubulin levels” value in experiment [2] is reported as “cause a significant reduction in total α-tubulin levels”.
Turning to `Fc1cc(F)c(-c2c(Cl)ncn2-c2ccc(Cl)nc2)c(F)c1` [Compound 73, 2-Chloro-5-(4-chloro-5-(2,4,6-trifluorophenyl)-1H-imidazol-1-yl)pyridine], the “effect on total α-tubulin levels” value in experiment [2] is reported as “cause a significant reduction in total α-tubulin levels”.
For the molecule `Cc1nc(Cl)c(-c2c(F)cccc2F)n1-c1ccc(Cl)cc1` [Compound 85, 4-Chloro-1-(4-chlorophenyl)-5-(2,6-difluorophenyl)-2-methyl-1H-imidazole], in experiment [2], the “effect on total α-tubulin levels” value is given as “cause a significant reduction in total α-tubulin levels”.
Turning to `Fc1cccc(F)c1-c1c(Cl)nc(Cl)n1-c1ccccc1Cl` [Compound 104, 2,4-Dichloro-1-(2-chlorophenyl)-5-(2,6-difluorophenyl)-1H-imidazole], the “elevation in AcTub without decrease of α-tubulin” value in experiment [1] (1 or 10 μM) is “produce an elevation in AcTub at 1 or 10 μM without decreasing α-tubulin level”. For the same molecule, the “inhibition in the PGD2/PGE2 assay” value in experiment [3] (RBL-1 cells) is recorded as > 50%.
